# ChEMBL document CHEMBL1125548, “Synthesis and pharmacological studies of N-substituted 6-[(2-aminoethyl)amino]-1,3-dimethyl-2,4(1H,3H)-pyrimidinediones, novel class III antiarrhythmic agents” (1992)
# Assays:
# [1] = test system: Canis familiaris; assay: Percentage change of the duration of action potential at 75% repolarization was measured before and after the administration at 10.0 ug/mL; type: functional, Canis lupus familiaris
# Method in brief: (§1)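 Canine right-ventricular Purkinje fibers (mongrel dogs 7–11 kg, thiopental-anesthetized) superfused with Tyrode's (pH 7.5, 36 °C, gassed 95% O2/5% CO2). Compounds diluted from 1 mM water stock and added cumulatively. Readings taken 20 min after solution exchange. Result given as percent change in action potential duration.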
# [2] = test system: Canis familiaris; assay: The percentage change of the duration of action potential at 75% repolarization was measured before and after the administration at 1.0 ug/mL; type: functional, Canis lupus familiaris; method in brief: as §1
# [3] = test system: Canis familiaris; assay: The prolongation effect of the atrial and ventricular effective refractory period was measured before and after the administration at 0.3 mg/kg
# [4] = test system: Canis familiaris; assay: The percentage change of the duration of action potential at 75% repolarization was measured before and after the administration at 3.0 ug/mL; type: functional, Canis lupus familiaris; method in brief: as §1
# [5] = test system: Canis familiaris; assay: The prolongation effect of the atrial and ventricular effective refractory period was measured before and after the administration at 0.1 mg/kg; type: functional, Canis lupus familiaris, Cardiac atrium; settings: dose 1.0 mg/kg; in the assay text read “1.0 mg/kg” for “0.1 mg/kg”
# Method in brief: (§2)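 In vivo, mongrel dogs of either sex (7–13 kg), anesthetized with pentobarbital sodium 30 mg/kg iv. Left femoral artery cannulated for arterial pressure, femoral vein for drug dosing. Effective refractory period measured before and after administration.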
# [6] = test system: Canis familiaris; assay: The prolongation effect of the atrial and ventricular effective refractory period was measured before and after the administration at 0.3 mg/kg; type: functional, Canis lupus familiaris, Cardiac atrium; method in brief: as §2
# [7] = test system: Canis familiaris; assay: The prolongation effect of the atrial and ventricular effective refractory period was measured before and after the administration at 3 mg/kg; type: functional, Canis lupus familiaris, Cardiac atrium; method in brief: as §2
# [8] = test system: Canis familiaris; assay: The percentage change in the effective refractory period was measured before and after the administration at 0.1 mg/kg; type: functional, Canis lupus familiaris; settings: dose 1.0 mg/kg; in the assay text read “1.0 mg/kg” for “0.1 mg/kg”; method in brief: as §2
# [9] = test system: Canis familiaris; assay: Concentration required for 50% inhibition of tachycardia induced by isoproterenol (0.5ug/mL, iv) in anesthetized dog; type: functional; settings: Canis lupus familiaris, read-out: ID50 (the source's name)
# [10] = test system: Canis familiaris; assay: The prolongation effect of the atrial and ventricular effective refractory period was measured before and after the administration at 1.0 mg/kg
SMILES,APD75 [1] [%],APD75 [2] [%],ERP [3] [%],APD75 [4] [%],ERP [5] [%],ERP [6] [%],ERP [7] [%],ERP [8] [%],ED50 [9] [mg/kg],ERP [10] [%]
Cn1c(N2CCN(CCCc3ccc([N+](=O)[O-])cc3)CC2)cc(=O)n(C)c1=O.O=C(O)C(=O)O,31,17,14.3,22,–,–,–,–,–,–
Cl.Cn1c(N2CCN(CCCOc3ccc(F)cc3)CC2)cc(=O)n(C)c1=O,–,9,–,13,5.9,5.9,11.8,–,–,–
Cl.Cn1c(N2CCN(CCCOc3ccccc3[N+](=O)[O-])CC2)cc(=O)n(C)c1=O,39,–,–,18,–,–,–,6.8,–,–
Cl.Cn1c(N2CCN(CCOc3ccc([N+](=O)[O-])cc3)CC2)cc(=O)n(C)c1=O,43,8,–,22,–,–,–,–,–,–
Cl.Cl.Cn1c(N2CCN(CCCOc3ccc([N+](=O)[O-])cc3)CC2)cc(=O)n(C)c1=O,30,17,–,22,–,–,–,15.8,–,–
Cn1c(NCCNCCCOc2ccccc2)cc(=O)n(C)c1=O,–,4,–,11.9,–,–,–,–,0.1,–
CSc1ccc(OCCCN2CCN(c3cc(=O)n(C)c(=O)n3C)CC2)cc1.Cl,25,4,–,13,–,0,15.4,–,–,7.7
Cl.Cn1c(N2CCN(CCCOc3ccc(Cl)cc3)CC2)cc(=O)n(C)c1=O,–,14,–,25,13,6.3,24.3,–,–,–
CC(C)NCC(O)c1ccc(NS(C)(=O)=O)cc1 (centres undefined) [SOTALOL],11.2,0.7,–,8,–,–,–,–,–,–
CCN(CCCc1ccc([N+](=O)[O-])cc1)CCNc1cc(=O)n(C)c(=O)n1C.Cl,–,11,–,16,–,–,–,–,–,–
CCO.Cn1c(NCCNCC(O)COc2ccccc2)cc(=O)n(C)c1=O (centres undefined),10.1,–,–,6.9,–,–,–,–,0.01,–
CN(CCN(C)c1cc(=O)n(C)c(=O)n1C)CC(O)COc1ccccc1 (centres undefined),–,2.9,–,8,–,–,–,–,1,–
Cl.Cn1c(N2CCN(CCCOc3cccc(Cl)c3)CC2)cc(=O)n(C)c1=O,7,–,–,6,–,–,–,–,–,–
CO.Cl.Cn1c(N2CCN(CCCOc3cccc([N+](=O)[O-])c3)CC2)cc(=O)n(C)c1=O,–,15,–,34,7,–,–,–,–,–
